Data set [1] in a line: Solubility was measured at PH - 7.2 buffer.
The next data set relates to Enterobacter cloacae. Nature of the data set: In vitro for antibacterial activity against Enterobacter cloacae. In kind it is functional.
For data set [2], the system named is Pseudomonas aeruginosa. Nature of the data set: animal or person. Type of data set: functional. The following applies: in Mus musculus, po, read-out: PD50.
The subject of another data set is Klebsiella pneumoniae. As to the kind of experiment: In vitro for antibacterial activity against Klebsiella pneumoniae. In kind it is functional. In short, it runs like this:
(§1)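 MIC by serial 2-fold broth dilution in nutrient broth with an inoculum of 10^6 CFU/mL. Compound range was 0.0005–250 μg/mL. Plates were incubated 18 h at 37 °C. MIC was taken as the lowest concentration preventing visible growth.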

Data set [3] deals with Escherichia coli. Nature of the data set: In vitro for antibacterial activity against Escherichia coli. Type of data set: functional. Summed up:
as §1

Data set [4] can be described thus: Lethal dose was determined in OF1-strain female Swiss mice after oral administration of the drug. The following applies: mouse, in vivo.
For data set [5], the system named is Staphylococcus aureus. Nature of the data set: Antibacterial activity against Staphylococcus aureus. Type of data set: functional.
For another data set, the system named is Serratia marcescens. As to the kind of experiment: In vitro for antibacterial activity against Serratia marcescens. Type of data set: functional. Summed up:
as §1

A further data set has as its system Enterococcus faecalis. As to the kind of experiment: In vitro for antibacterial activity against Enterococcus faecalis. In kind it is functional. In short, it runs like this: as §1
Data set [6] in a line: Lethal dose was determined in OF1-strain female Swiss mice after intra venous administration of the drug. The settings on record: mouse, in vivo, iv.
The test system of data set [7] is Staphylococcus aureus. Nature of the data set: animal or person. In kind it is functional. The following applies: in Mus musculus, po, read-out: PD50.
Another data set deals with Morganella morganii. Nature of the data set: In vitro for antibacterial activity against Morganella morganii. In kind it is functional. Summed up:
as §1

For a further data set, the system named is Proteus mirabilis. Nature of the data set: In vitro for antibacterial activity against Proteus mirabilis. Type of data set: functional. In short, it runs like this: as §1
Data set [8] deals with Streptococcus pneumoniae. As to the kind of experiment: Antibacterial activity against Streptococcus pneumoniae. Type of data set: functional.
The subject of data set [9] is Streptococcus pneumoniae. Nature of the data set: animal or person. In kind it is functional. The following applies: in Mus musculus, po, read-out: PD50.
The test system of data set [10] is Pseudomonas aeruginosa. As to the kind of experiment: In vitro for antibacterial activity against Pseudomonas aeruginosa. Type of data set: functional. Summed up:
as §1

Data set [11] is described as follows: Partition coefficient (logD). The settings on record: octanol/water.
Data set [12] deals with Escherichia coli. Nature of the data set: Compound was tested for […] against Escherichia coli A 15119 after oral administration of drug in mice. Type of data set: functional. The following applies: read-out: PD50. In short, it runs like this: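 Mouse protection test against systemic infection. Compound was dissolved in sterile water and given orally to female OF1-strain Swiss mice weighing 18–25 g, with five mice per group.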

In another data set the test system is Bacteroides fragilis. Nature of the data set: In vitro for antibacterial activity against […]. Type of data set: functional. In short, it runs like this:
as §1

Converted amounts (≈) assume the structure as drawn. A value given as a limit tells only on which side of the number the result lay.

`Cc1c(F)c(N2CC[C@H](N)C2)nc2c1c(=O)c(C(=O)O)cn2-c1ccc(F)cc1` displayed a solubility in data set [1] of 0.08 mg/mL (≈ 200 µM). The MIC in the data set on Enterobacter cloacae amounted to 0.002 mg/L (≈ 0.005 µM); in the data set with Klebsiella pneumoniae it was 0.002 mg/L (≈ 0.005 µM); in the data set on Escherichia coli [3] it was 0.002 mg/L (≈ 0.005 µM); in the data set with Staphylococcus aureus [5] it was 0.004 mg/L (≈ 0.00999 µM); in the data set with Serratia marcescens it was 0.03 mg/L (≈ 0.0749 µM); against Enterococcus faecalis it was 0.06 mg/L (≈ 0.15 µM). Further, the MIC with Morganella morganii came to 0.008 mg/L (≈ 0.02 µM); against Proteus mirabilis, 0.008 mg/L (≈ 0.02 µM); in the data set on Streptococcus pneumoniae [8], 0.03 mg/L (≈ 0.0749 µM); against Pseudomonas aeruginosa [10], 0.25 mg/L (≈ 0.624 µM). Moreover, the ED50 came out at 2.9 mg/kg in the data set on Pseudomonas aeruginosa [2], 4.2 mg/kg in the data set on Staphylococcus aureus [7], 14.4 mg/kg in the data set with Streptococcus pneumoniae [9] and 4.9 mg/kg in the data set with Escherichia coli [12]. Further, the LD50 amounted to 2500 mg/kg in data set [4] and 94 mg/kg in data set [6]. The compound further displayed a logD in data set [11] of 0.91.

Consider `Cc1c(F)c(N2CC3CCC2CN3)nc2c1c(=O)c(C(=O)O)cn2-c1ccc(F)cc1F` (stereo not drawn), for which, in data set [1], the solubility came out at 0.01 mg/mL (≈ 22.5 µM). Further, the MIC in the data set with Enterobacter cloacae was 0.008 mg/L (≈ 0.018 µM); with Bacteroides fragilis it was 4 mg/L (≈ 9 µM); with Klebsiella pneumoniae, 0.008 mg/L (≈ 0.018 µM); with Escherichia coli [3], 0.008 mg/L (≈ 0.018 µM); with Staphylococcus aureus [5], 0.008 mg/L (≈ 0.018 µM); against Serratia marcescens, 0.5 mg/L (≈ 1.13 µM). The minimum inhibitory concentration (MIC) came out at 0.25 mg/L (≈ 0.563 µM) against Enterococcus faecalis; 0.13 mg/L (≈ 0.293 µM) against Morganella morganii; 0.13 mg/L (≈ 0.293 µM) against Proteus mirabilis; 0.06 mg/L (≈ 0.135 µM) against Streptococcus pneumoniae [8]; 0.5 mg/L (≈ 1.13 µM) in the data set on Pseudomonas aeruginosa [10]. Moreover, the ED50 in the data set with Pseudomonas aeruginosa [2] was determined as 1.4 mg/kg; with Staphylococcus aureus [7], 5.4 mg/kg; in the data set on Streptococcus pneumoniae [9] it was 9.5 mg/kg. The LD50 was found to be 2500 mg/kg in [4] and 24 mg/kg in [6]. This compound also had a logD in [11] of 0.4.

`Cc1c(F)c(N2CC3CCC2CN3)nc2c1c(=O)c(C(=O)O)cn2C1CC1` (stereo not drawn): the MIC against Enterobacter cloacae was determined as 0.06 mg/L (≈ 0.161 µM); with Bacteroides fragilis, 16 mg/L (≈ 43 µM); against Klebsiella pneumoniae, 0.016 mg/L (≈ 0.043 µM); against Escherichia coli [3] it was 0.008 mg/L (≈ 0.0215 µM); with Staphylococcus aureus [5] it was 0.03 mg/L (≈ 0.0806 µM); against Serratia marcescens it was 0.13 mg/L (≈ 0.349 µM). The MIC against Enterococcus faecalis was 0.13 mg/L (≈ 0.349 µM); in the data set on Morganella morganii, 0.06 mg/L (≈ 0.161 µM); against Proteus mirabilis, 0.13 mg/L (≈ 0.349 µM); in the data set on Streptococcus pneumoniae [8], 0.13 mg/L (≈ 0.349 µM); against Pseudomonas aeruginosa [10], 0.5 mg/L (≈ 1.34 µM).

As to `Cc1c(F)c(N2CCNCC2)nc2c1c(=O)c(C(=O)O)cn2C(C)(C)C`, the MIC is 0.25 mg/L (≈ 0.69 µM) against Enterobacter cloacae; greater than 32 mg/L with Bacteroides fragilis; 0.06 mg/L (≈ 0.166 µM) against Klebsiella pneumoniae; 0.06 mg/L (≈ 0.166 µM) in the data set with Escherichia coli [3]; 0.03 mg/L (≈ 0.0828 µM) in the data set with Staphylococcus aureus [5]; 0.25 mg/L (≈ 0.69 µM) in the data set with Serratia marcescens. Further, the MIC amounted to 2 mg/L (≈ 5.52 µM) in the data set on Enterococcus faecalis; 0.25 mg/L (≈ 0.69 µM) against Morganella morganii; 0.5 mg/L (≈ 1.38 µM) in the data set with Proteus mirabilis; 1 mg/L (≈ 2.76 µM) against Streptococcus pneumoniae [8]; 4 mg/L (≈ 11 µM) in the data set on Pseudomonas aeruginosa [10].

As to `O=C(O)c1cn(C2CC2)c2nc(N3CC4CC3CN4)c(F)cc2c1=O` (stereo not drawn), the solubility in data set [1] was found to be 0.09 mg/mL (≈ 261 µM). In addition, the MIC against Enterobacter cloacae turned out to be 0.03 mg/L (≈ 0.0871 µM); in the data set on Klebsiella pneumoniae it was 0.06 mg/L (≈ 0.174 µM); against Escherichia coli [3], 0.06 mg/L (≈ 0.174 µM); in the data set with Staphylococcus aureus [5] it was 0.13 mg/L (≈ 0.378 µM); with Serratia marcescens it was 0.25 mg/L (≈ 0.726 µM); in the data set with Enterococcus faecalis, 1 mg/L (≈ 2.9 µM). In addition, the MIC is 0.06 mg/L (≈ 0.174 µM) against Morganella morganii, 0.06 mg/L (≈ 0.174 µM) against Proteus mirabilis and 0.25 mg/L (≈ 0.726 µM) in the data set with Pseudomonas aeruginosa [10].

Take `CCc1c(F)c(N2CC[C@H](N)C2)nc2c1c(=O)c(C(=O)O)cn2C1CC1`: the solubility in data set [1] was 0.07 mg/mL (≈ 194 µM). Moreover, the minimum inhibitory concentration (MIC) with Enterobacter cloacae is 0.25 mg/L (≈ 0.694 µM); in the data set on Bacteroides fragilis it was 1 mg/L (≈ 2.77 µM); in the data set with Klebsiella pneumoniae, 0.25 mg/L (≈ 0.694 µM); with Escherichia coli [3] it was 0.25 mg/L (≈ 0.694 µM); with Staphylococcus aureus [5] it was 1 mg/L (≈ 2.77 µM); against Serratia marcescens, 0.5 mg/L (≈ 1.39 µM). Further, the minimal inhibitory concentration (MIC) was determined as 16 mg/L (≈ 44.4 µM) in the data set on Enterococcus faecalis; 0.5 mg/L (≈ 1.39 µM) against Morganella morganii; 2 mg/L (≈ 5.55 µM) in the data set on Proteus mirabilis; 1 mg/L (≈ 2.77 µM) with Streptococcus pneumoniae [8]; 4 mg/L (≈ 11.1 µM) with Pseudomonas aeruginosa [10]. In data set [11], this compound registered a logD of 1.37.

As to `N[C@H]1CCN(c2nc3c(cc2F)c(=O)c(C(=O)O)cn3C2CC2)C1`, the MIC in the data set on Enterobacter cloacae stood at 0.016 mg/L (≈ 0.0481 µM); against Bacteroides fragilis, 2 mg/L (≈ 6.02 µM); against Klebsiella pneumoniae, 0.004 mg/L (≈ 0.012 µM); in the data set on Escherichia coli [3], 0.002 mg/L (≈ 0.00602 µM); against Staphylococcus aureus [5] it was 0.016 mg/L (≈ 0.0481 µM); against Serratia marcescens, 0.016 mg/L (≈ 0.0481 µM). Moreover, the MIC with Enterococcus faecalis was 0.25 mg/L (≈ 0.752 µM); in the data set with Morganella morganii it was 0.004 mg/L (≈ 0.012 µM); in the data set with Proteus mirabilis, 0.03 mg/L (≈ 0.0903 µM); against Streptococcus pneumoniae [8] it was 0.25 mg/L (≈ 0.752 µM); in the data set with Pseudomonas aeruginosa [10] it was 0.25 mg/L (≈ 0.752 µM).

On to `O=C(O)c1cn(-c2ccc(F)cc2F)c2nc(N3CCNCC3)c(F)cc2c1=O`, for which the MIC with Enterobacter cloacae worked out at 0.03 mg/L (≈ 0.0742 µM); with Bacteroides fragilis, 2 mg/L (≈ 4.95 µM); against Klebsiella pneumoniae it was 0.03 mg/L (≈ 0.0742 µM); in the data set on Escherichia coli [3], 0.016 mg/L (≈ 0.0396 µM); in the data set on Staphylococcus aureus [5] it was 0.03 mg/L (≈ 0.0742 µM); against Serratia marcescens, 0.13 mg/L (≈ 0.322 µM). For the same compound, the MIC worked out at 1 mg/L (≈ 2.47 µM) in the data set with Enterococcus faecalis; 0.13 mg/L (≈ 0.322 µM) against Morganella morganii; 0.06 mg/L (≈ 0.148 µM) against Proteus mirabilis; 0.5 mg/L (≈ 1.24 µM) against Streptococcus pneumoniae [8]; 0.5 mg/L (≈ 1.24 µM) in the data set with Pseudomonas aeruginosa [10].

Source of the values: ChEMBL document CHEMBL1126152, “Fluoronaphthyridines as antibacterial agents. 4. Synthesis and structure-activity relationships of 5-substituted-6-fluoro-7-(cycloalkylamino)-1,4-dihydro-4-oxo-1,8- naphthyridine-3-carboxylic acids” (J Med Chem, 1992).
